According to ChEMBL document CHEMBL1914423, “New imidazo[2,1-b]thiazole derivatives: synthesis, in vitro anticancer evaluation, and in silico studies” (Eur J Med Chem, 2011):

Columns and labels:
[1] = test system: SR; experiment: Anticancer activity against human SR cells assessed as cell growth at 10^-5 M after 48 hrs by SRB assay; format: functional; settings: read-out: Activity
Summary of the method: (§1)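 NCI-60 single-dose screen: cells in RPMI 1640 with 5% FBS and 2 mM L-glutamine, plated at 5000–40,000 cells/well by doubling time, and preincubated 24 h at 37 °C. Compound given at one concentration from DMSO stock. Cells TCA-fixed and SRB-stained, absorbance at 515 nm. Percent growth relative to time-zero and untreated controls; inhibition % = 100 − growth %.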

[2] = test system: IGROV-1; experiment: Anticancer activity against human IGROV1 cells assessed as cell growth at 10^-5 M after 48 hrs by SRB assay; format: functional; settings: IGROV-1, 48 h, read-out: Activity
Summary of the method: (§2)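 NCI-60 single-dose screen at one concentration. Cells grown in RPMI 1640 with 5% FBS and 2 mM L-glutamine, plated at 5000–40,000 cells/well, and pre-incubated 24 h at 37 °C in 5% CO2 before DMSO-dissolved drug was added. Cells fixed with TCA, SRB-stained, absorbance read at 515 nm. Percent growth calculated against time-zero and untreated control plates.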

[3] = test system: UO-31; experiment: Anticancer activity against human UO31 cells assessed as cell growth at 10^-5 M after 48 hrs by SRB assay; format: functional; settings: UO-31, 48 h, read-out: Activity; summary of the method: as §1
[4] = test system: NCI-H322M; experiment: Anticancer activity against human NCI-H322M cells assessed as cell growth at 10^-5 M after 48 hrs by SRB assay; format: functional; settings: read-out: Activity
[5] = test system: UACC-257; experiment: Anticancer activity against human UACC257 cells assessed as cell growth at 10^-5 M after 48 hrs by SRB assay; format: functional; settings: UACC-257, 48 h, read-out: Activity; summary of the method: as §1
[6] = test system: KM12; experiment: Anticancer activity against human KM12 cells assessed as cell growth at 10^-5 M after 48 hrs by SRB assay; format: functional; settings: KM12, 48 h, read-out: Activity; summary of the method: as §2
[7] = test system: CAKI-1; experiment: Anticancer activity against human Caki1 cells assessed as cell growth at 10^-5 M after 48 hrs by SRB assay; format: functional; settings: CAKI-1, 48 h, read-out: Activity; summary of the method: as §2
[8] = test system: SF-295; experiment: Anticancer activity against human SF295 cells assessed as cell growth at 10^-5 M after 48 hrs by SRB assay; format: functional; settings: SF-295, 48 h, read-out: Activity
[9] = test system: SK-MEL-5; experiment: Anticancer activity against human SK-MEL-5 cells assessed as cell growth at 10^-5 M after 48 hrs by SRB assay; format: functional; settings: SK-MEL-5, 48 h, read-out: Activity
[10] = Antiproliferative activity against human A375P cells after 48 hrs by MTT assay; format: functional, cell-based
Summary of the method: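 A375P cells in DMEM with 10% FBS at 37 °C, 5% CO2. Seeded at 5×10³ cells/well, held 24 h, then treated with 12-point 3-fold serial dilutions for 48 h. Viability by MTT reduction. IC50 values are means of triplicate experiments.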

[11] = test system: T47D; experiment: Anticancer activity against human T47D cells assessed as cell growth at 10^-5 M after 48 hrs by SRB assay; format: functional; settings: read-out: Activity; summary of the method: as §1
[12] = test system: HT-29; experiment: Anticancer activity against human HT-29 cells assessed as cell growth at 10^-5 M after 48 hrs by SRB assay; format: functional; settings: HT-29, 48 h, read-out: Activity; summary of the method: as §2
[13] = test system: OVCAR-8; experiment: Anticancer activity against human OVCAR8 cells assessed as cell growth at 10^-5 M after 48 hrs by SRB assay; format: functional; settings: OVCAR-8, 48 h, read-out: Activity
[14] = test system: HCT-15; experiment: Anticancer activity against human HCT15 cells assessed as cell growth at 10^-5 M after 48 hrs by SRB assay; format: functional; settings: HCT-15, 48 h, read-out: Activity; summary of the method: as §2
[15] = test system: A498; experiment: Anticancer activity against human A498 cells assessed as cell growth at 10^-5 M after 48 hrs by SRB assay; format: functional; settings: A498, 48 h, read-out: Activity; summary of the method: as §2
[16] = test system: 786-0; experiment: Anticancer activity against human 786-0 cells assessed as cell growth at 10^-5 M after 48 hrs by SRB assay; format: functional; settings: 786-0, 48 h, read-out: Activity; summary of the method: as §2
[17] = test system: HOP-92; experiment: Anticancer activity against human HOP92 cells assessed as cell growth at 10^-5 M after 48 hrs by SRB assay; format: functional; settings: HOP-92, 48 h, read-out: Activity; summary of the method: as §2
[18] = test system: RPMI-8226; experiment: Anticancer activity against human RPMI8226 cells assessed as cell growth at 10^-5 M after 48 hrs by SRB assay; format: functional; settings: RPMI-8226, 48 h, read-out: Activity
[19] = test system: MCF7; experiment: Anticancer activity against human MCF7 cells assessed as cell growth at 10^-5 M after 48 hrs by SRB assay; format: functional; settings: MCF7, 48 h, read-out: Activity; summary of the method: as §2
[20] = test system: MDA-MB-435; experiment: Anticancer activity against human MDA-MB-435 cells assessed as cell growth at 10^-5 M after 48 hrs by SRB assay; format: functional; settings: MDA-MB-435, 48 h, read-out: Activity
[21] = test system: OVCAR-5; experiment: Anticancer activity against human OVCAR5 cells assessed as cell growth at 10^-5 M after 48 hrs by SRB assay; format: functional; settings: OVCAR-5, 48 h, read-out: Activity
[22] = test system: SW-620; experiment: Anticancer activity against human SW620 cells assessed as cell growth at 10^-5 M after 48 hrs by SRB assay; format: functional; settings: SW-620, 48 h, read-out: Activity; summary of the method: as §1
[23] = test system: PC-3; experiment: Anticancer activity against human PC3 cells assessed as cell growth at 10^-5 M after 48 hrs by SRB assay; format: functional; settings: PC-3, 48 h, read-out: Activity
[24] = test system: NCI-H226; experiment: Anticancer activity against human NCI-H226 cells assessed as cell growth at 10^-5 M after 48 hrs by SRB assay; format: functional; settings: NCI-H226, 48 h, read-out: Activity
[25] = test system: SNB-19; experiment: Anticancer activity against human SNB19 cells assessed as cell growth at 10^-5 M after 48 hrs by SRB assay; format: functional; settings: SNB-19, 48 h, read-out: Activity
[26] = test system: CCRF-CEM; experiment: Anticancer activity against human CCRF-CEM cells assessed as cell growth at 10^-5 M after 48 hrs by SRB assay; format: functional; settings: read-out: Activity; summary of the method: as §2
[27] = test system: NCI/ADR-RES; experiment: Anticancer activity against human NCI/ADR-RES cells assessed as cell growth at 10^-5 M after 48 hrs by SRB assay; format: functional; settings: read-out: Activity
[28] = test system: Malme-3M; experiment: Anticancer activity against human MALME-3M cells assessed as cell growth at 10^-5 M after 48 hrs by SRB assay; format: functional; settings: read-out: Activity; summary of the method: as §2
[29] = test system: SK-MEL-2; experiment: Anticancer activity against human SK-MEL-2 cells assessed as cell growth at 10^-5 M after 48 hrs by SRB assay; format: functional; settings: SK-MEL-2, 48 h, read-out: Activity
[30] = test system: SF-268; experiment: Anticancer activity against human SF268 cells assessed as cell growth at 10^-5 M after 48 hrs by SRB assay; format: functional; settings: SF-268, 48 h, read-out: Activity
[31] = test system: SK-OV-3; experiment: Anticancer activity against human SKOV3 cells assessed as cell growth at 10^-5 M after 48 hrs by SRB assay; format: functional; settings: SK-OV-3, 48 h, read-out: Activity
[32] = test system: K562; experiment: Anticancer activity against human K562 cells assessed as cell growth at 10^-5 M after 48 hrs by SRB assay; format: functional; settings: K562, 48 h, read-out: Activity; summary of the method: as §2

O=C(NCCNc1nccc(-c2c(-c3cccc(O)c3)nc3sccn23)n1)c1cc(N2CCOCC2)cc(C(F)(F)F)c1 showed a growth at 10 µM [1] of 97.3%, a growth at 10 µM [2] of 80.4% and a growth at 10 µM [3] of 87.5%. The growth at 10 µM [4] was 107%, the growth at 10 µM [5] was 16.7% and the growth at 10 µM [6] was 97.3%. The growth at 10 µM [7] was 82.5%, the growth at 10 µM [8] was 84.4% and the growth at 10 µM [9] was 58.4%. It also gave an IC50 [10] of 4.4 µM, a growth at 10 µM [11] of 77.7% and a growth at 10 µM [12] of 49.2%. For the same compound, the growth at 10 µM [13] was 78.1%, the growth at 10 µM [14] was 92% and the growth at 10 µM [15] was 92.8%. The growth at 10 µM [16] was 86.6%, the growth at 10 µM [17] was 87.7% and the growth at 10 µM [18] was 67%. For the same compound, the growth at 10 µM [19] was 85.4%, the growth at 10 µM [20] was 34.7% and the growth at 10 µM [21] was 101%. The growth at 10 µM [22] was 126%, the growth at 10 µM [23] was 78.2% and the growth at 10 µM [24] was 106%. The growth at 10 µM [25] was 125%, the growth at 10 µM [26] was 52.9% and the growth at 10 µM [27] was 103%. It also gave a growth at 10 µM [28] of 3.04%, a growth at 10 µM [29] of 64.5% and a growth at 10 µM [30] of 102%. The growth at 10 µM [31] was 94% and the growth at 10 µM [32] was 70.7%.
